Laboratory results taken from ChEMBL document CHEMBL4219162, “Adamantane amine-linked chloroquinoline derivatives as chloroquine resistance modulating agents in Plasmodium falciparum” (Bioorg Med Chem Lett, 2018).

How the values were obtained:
[1] = tested on: CHO; experiment: Cytotoxicity against CHO cells by MTT assay; type: cell-based; settings: Cricetulus griseus
In short: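 Chinese hamster ovary cell growth and survival read by viable-cell reduction of yellow MTT to purple-blue formazan. IC50 derived. Emetine served as the cytotoxic reference drug.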

[2] = tested on: Plasmodium falciparum; experiment: Antimalarial activity against chloroquine-resistant Plasmodium falciparum K1 infected in normal type A human erythrocytes incubated for 72 hrs by spectrophotometry based parasite lactate dehydrogenase assay; type: functional, organism-based; settings: K1, 72 h
In short: (§1)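 Modified parasite lactate dehydrogenase (pLDH) assay run in parallel on CQ-sensitive NF54 and CQ-resistant K1 strains, with chloroquine as positive control. […], 37 °C, and the readout gave IC50.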

[3] = tested on: Plasmodium falciparum; experiment: Antimalarial activity against chloroquine-sensitive Plasmodium falciparum NF54 infected in normal type A human erythrocytes incubated for 72 hrs by spectrophotometry based parasite lactate dehydrogenase assay; type: functional, organism-based; settings: NF54, 72 h; in short: as §1
[4] = Resistance index, ratio of IC50 for chloroquine-resistant Plasmodium falciparum K1 infected in normal type A human erythrocytes to IC50 for chloroquine-sensitive Plasmodium falciparum NF54 infected in normal type A human erythrocytes; type: functional
In short: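 Resistance index computed as IC50 against K1 divided by IC50 against NF54, both from the pLDH assay.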

[5] = Selectivity index, ratio of IC50 for CHO cells to IC50 for chloroquine-resistant Plasmodium falciparum K1 infected in normal type A human erythrocytes; type: toxicity, cell-based; settings: Chinese hamster; read-out: Ratio IC50
In short: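 Selectivity index computed as IC50 in Chinese hamster ovary cells, measured by MTT reduction to formazan, divided by IC50 against K1 from the pLDH assay.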

[6] = Reversal modification index, ratio of IC50 for chloroquine-resistant Plasmodium falciparum K1 infected in normal type A human erythrocytes to IC50 for chloroquine-sensitive Plasmodium falciparum NF54 infected in normal type A human erythrocytes relative to […]; type: functional
In short: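 Reversal modification index taken as the resistance index (IC50 K1/IC50 NF54) of each compound relative to the resistance index of chloroquine.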

[7] = tested on: Plasmodium falciparum; experiment: Potency index, ratio of IC50 for […] to IC50 for test compound for antimalarial activity against chloroquine-resistant Plasmodium falciparum K1 infected in normal type A human erythrocytes incubated for 72 hrs by spectrophotometry based parasite lactate dehydrogenase assay; type: functional
[8] = Aqueous stability of the compound in pH 7.4 HEPES-buffer at 1 mg/ml at 37 degC after 72 hrs by UV spectroscopic method; type: physicochemical; settings: pH 7.4, 72 h
In short: (§2)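 Test compound at 1 mg/ml in aqueous HEPES-containing buffer, held at 37 °C for 72 h to check for degradation. pH 7.4 matches the pLDH antimalarial assay medium. pH 4.5 approximates the parasite's acidic digestive vacuole. Conditions mirror the pLDH assay procedure.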

[9] = Aqueous stability of the compound in pH 4.5 HEPES-buffer at 1 mg/ml at 37 degC after 72 hrs by UV spectroscopic method; type: physicochemical; settings: pH 4.5, 72 h; in short: as §2

SMILES | IC50 [1] [nM] | IC50 [2] [nM] | IC50 [3] [nM] | Ratio IC50 [4] | selectivity ratio [5] | Ratio IC50 [6] | Ratio IC50 [7] | Stability [8] | Stability [9]
OC12CC3CC(CC(C3)N1CCCCCCNc1ccnc3cc(Cl)ccc13)C2 | 80800 | 284 | 112 | 3.81 | 285 | 10.09 | – | – | –
OC12CC3CC(CC(C3)N1CCCNc1ccnc3cc(Cl)ccc13)C2 | 45200 | 96.8 | 22.3 | 4.34 | 467 | 8.86 | 3 - 4 | – | –
OC12CC3CC(CC(C3)N1CCNc1ccnc3cc(Cl)ccc13)C2 | > 279000 | 98.9 | 46.9 | 2.11 | > 2820 | 18.23 | 3 - 4 | – | –
OC12CC3CC(CC(C3)N1CCCCNc1ccnc3cc(Cl)ccc13)C2 | 37900 | 198 | 33.9 | 5.84 | 191 | 6.59 | – | – | –
Clc1ccc2c(NCCCCCCN=C3C4CC5CC(C4)CC3C5)ccnc2c1 | > 103000 | 1580 | 113 | 14.02 | 104 | 2.74 | – | – | –
Clc1ccc2c(NCCN=C3C4CC5CC(C4)CC3C5)ccnc2c1 | 98500 | 93.8 | 26.3 | 3.56 | 1050 | 10.8 | 3 - 4 | – | –
OC12C3C4CC5C6C4C1C6C(C53)N2CCNc1ccnc2cc(Cl)ccc12 (centres undefined) | – | 72.6 | 9.84 | 7.36 | 131 | 5.22 | – | – | –
CCN(CC)CCCC(C)Nc1ccnc2cc(Cl)ccc12 (centres undefined) [CHLOROQUINE] | 57800 | – | – | – | – | – | – | – | –
Clc1ccc2c(NCCCN=C3C4CC5CC(C4)CC3C5)ccnc2c1 | 66400 | 192 | 5 | – | 346 | 2.4 | – | Stable | Unstable
CC[C@H]1CN2CCc3cc(OC)c(OC)cc3[C@@H]2C[C@@H]1C[C@H]1NCCc2cc(OC)c(OC)cc21 [EMETINE] | 130 | – | – | – | – | – | – | – | –
Clc1ccc2c(NCCCCN=C3C4CC5CC(C4)CC3C5)ccnc2c1 | 57100 | 784 | 108 | 7.23 | 73 | 5.32 | – | – | –
